Bioassay records as filed in PubChem.
This is a sample that favours compounds with a hit; in the whole collection about 3.8% have one here.
RAM network inh = inhibitors of the yeast RAM network; inhibition, % at 50 µM; AID 868; S. cerevisiae dse1pr::URA3 reporter, 5-FOA growth OD615, 2 d; analog-sensitive cbk1-as2 kinase mutant strain; hit rate 1.8% among 190,000;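 active means inhibition above a set limit, 3 SD over mean compound inhibition, cut at about 8.4% in these data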;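 further: 0% = DMSO-only wells with no growth and 100% = 10 µM 1-NA-PP1 full growth; inhibition rescues growth on 5-FOA so higher OD means more RAM inhibition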
Measles CPE = protection of cells from measles virus | protection (pct of control), % at 4 µM | Measles virus-infected cells, CPE protection, absorbance | hit rate 1.5% among 140,000; in the data active means protection mostly above about 24%, no sharp cut-off; inactive means mostly below about 26%
Yeast lifespan up = extends the lifespan of yeast; inhibition of the nicotinamide effect, % at 10 µM; S. cerevisiae growth with nicotinamide, OD615; deaD strain in restrictive glucose medium; hit rate 0.68% among 130,000; AID 775;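 active means inhibition above a set limit, placed 3 SD over the median of all compounds, cut at about 26% in these data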;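 further: 0% = nicotinamide-treated wells and 100% = cells grown without nicotinamide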
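Buffer or medium: CSMM-D glucose medium, restrictive; test system: modified budding yeast, DeaD strain; compound: single dose 10 µM compound, 0.25% DMSO; schedule: culture preincubation 4 h, compound exposure 48 h, both 30 °C; detection: optical density (absorbance) at 615 nm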
Yeast growth inh = reduces growth of yeast BB579 in restrictive medium | S. cerevisiae BB579 growth, OD615, 48 h | inhibition, % at 10 µM | hit rate 0.51% among 140,000 | AID 804;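 active means inhibition above a set limit, 3 SD over the mean compound inhibition, cut at about 44% in these data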
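Detection: OD615 turbidity measurement; Material: Saccharomyces cerevisiae DeaD strain BB579, replicative lifespan model yeast; Timing: 48 h exposure, 30 °C; Doses: single 10 µM dose; Medium: CSMM-D restrictive synthetic medium containing dextrose (glucose); Controls: amphotericin B at 10 µg/mL as positive control.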
RAM efflux-def = RAM network inhibition, efflux-deficient strain; shares compounds with RAM network inh; S. cerevisiae efflux-deficient reporter strain, 5-FOA growth OD615, 2 days; max inhibition, %; 1,200 tested, under 10 active; AID 1305; call rule not given here;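 further: plate controls were vehicle for no effect and reference inhibitor for full effect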
Starred values were filed as active, the others as inactive; nt = no result given.

SMILES	RAM network inh	Measles CPE	Yeast lifespan up	Yeast growth inh	RAM efflux-def
O=C(Nc1ccn(Cc2cccc3ccccc23)n1)c1cccnc1	12*	nt	nt	nt	2
Cc1ccc(C(=O)N2NC(c3ccc(F)cc3)C3C(=O)N(c4ccc(C)c(C)c4)C(=O)C32)cc1 (stereo not drawn)	7	6	6	-21	nt
O=Cc1ccc(Sc2ncccn2)o1	0	nt	nt	nt	nt
CCOC(=O)C1CCN(S(=O)(=O)C(F)(F)c2nc3ccccc3s2)CC1	3	4	-4	-33	1
COc1cccc(-c2ccc(=O)n(CC(=O)Nc3ccc(S(=O)(=O)NCC(C)C)cc3)n2)c1	0	nt	nt	nt	nt
CSC1=N/C(=C\c2ccccc2F)C(=O)S1	6	4	9	-63	nt
CCOC(=O)C1=C(C)Nc2ccccc2N=C1NC(=O)C(CC)c1ccccc1 (stereo not drawn)	1	5	3	-22	nt
Cc1ccc(C(=O)OCC(=O)Nc2cc(S(=O)(=O)N3CCOCC3)ccc2C)cc1	12*	nt	nt	nt	2
CCCOc1ccc(CC(=O)NNC(=S)Nc2ccccc2)cc1Br	15*	2	nt	-27	2
O=C(c1ccccc1)c1sc(N2CCCCCC2)nc1-c1ccccc1	12*	1	2	-58	4
Fc1cccc(Cc2noc(CN3CCC(c4ccncc4)CC3)n2)c1	1	nt	nt	nt	nt
COc1ccc(C2CC(c3ccccc3)=NN2c2ccc(/C=N/NC(=O)c3ccncc3)cc2)cc1 (stereo not drawn)	13*	5	-12	-46	6
Cc1ccc(S(=O)(=O)n2cnc3cc([N+](=O)[O-])ccc32)cc1C	1	6	-19	-26	nt
CCOC(=O)c1cc(C#N)c(Oc2cccc(C(F)(F)F)c2)nc1-c1ccccc1	13*	5	3	-16	2
Cc1ccc(C(=O)NCC(=O)OCC(=O)Nc2ccccc2[N+](=O)[O-])cc1	2	4	0	-45	nt
O=C(CCCn1c(SCc2cccc(F)c2)nc2ccccc2c1=O)NCC1CCCO1 (stereo not drawn)	16*	nt	nt	nt	1
NC(=O)C1(N2CCCCC2)CCN(C(=S)Nc2ccc(S(N)(=O)=O)cc2)CC1	2	nt	nt	nt	nt
COc1ccc(-c2csc(NC(=O)CSc3ccc(Br)cc3)n2)c(OC)c1	2	22	-2	-43	nt
CS(=O)(=O)Nc1ccc(C(=O)Nc2ccccc2Sc2ccccc2)cc1	12*	13	6	-35	1
COc1ccc(OC2C(=O)N(Cc3ccc4c(c3)OCO4)C2c2cccs2)cc1 (stereo not drawn)	13*	10	8	-36	3
COc1cc(C(=O)N/N=C/c2ccc(OC)c(CN3CCN(c4ccc(F)cc4)CC3)c2)ccc1O	0	nt	nt	nt	nt
Cc1ccc(NC(=O)Cc2ccc(Cl)c(Cl)c2)cc1S(=O)(=O)N(C)C	12*	5	6	-44	3
COc1ccccc1N(C)S(=O)(=O)c1ccc(C(=O)OCC(=O)NCCC2=CCCCC2)cc1	15*	6	10	-36	2
CCCN1C(=O)/C(=c2\sc3nc(=O)c(Cc4ccc(C)cc4)nn3c2=O)c2ccccc21	12*	nt	nt	nt	4
COc1ccc(O[C@H]2C=C[C@@H](c3ccccc3)O[C@@H]2COC(=O)CC/C(C)=N/O[C@@H](C)c2cc(-c3c(C)cc(C)cc3C)no2)cc1	21*	5	2	-43	4
SMILES	RAM network inh	Measles CPE	Yeast lifespan up	Yeast growth inh	RAM efflux-def
CCC(=O)Nc1ccccc1C(=O)OCc1ccc(C(=O)c2ccccc2)cc1	12*	3	-9	-50	3
Cc1ccc(C(C(=O)Nc2ccc3c(c2)OCO3)N(C)C(=O)/C=C\c2ccc3c(c2)OCO3)cc1 (stereo not drawn)	5	19	16	-43	nt
Cc1ccc(S(=O)(=O)c2c(N)n(-c3ccccc3)c3nc4ccccc4nc23)cc1	1	6	-4	-19	nt
CC(=O)c1ccc(N2CCN(C(=S)Nc3ccc(Cl)c(Cl)c3)CC2)cc1	4	nt	nt	nt	nt
CC(C)C(c1nnnn1Cc1ccccc1)N(Cc1ccco1)Cc1cccs1 (stereo not drawn)	13*	4	-7	5	4
CCCCOC(=O)c1ccc(NC(=O)c2c(Cl)ccc(Cl)c2OC)cc1	18*	6	0	-36	3
CCCC(=O)OCC(=O)NCc1ccc(Cl)cc1	0	nt	nt	nt	nt
CC1C(=O)NN=C1C(=O)N/N=C\C(Br)=C\c1ccccc1 (stereo not drawn)	5	nt	nt	nt	nt
COCCNC(=S)N1CCCC(CO)C1 (stereo not drawn)	1	nt	nt	nt	nt
Cc1ccc(C(=O)N/C(=C/c2ccccc2)C(=O)NCC2CCCO2)cc1 (stereo not drawn)	1	nt	nt	nt	nt
O=C(Nc1ccc(Br)cc1)c1cccc(S(=O)(=O)Nc2cnc3ccccc3c2)c1	15*	6	4	-21	2
CNC(=O)COC(=O)/C=C/c1cccc(F)c1	0	nt	nt	nt	nt
Cc1ccc(/C=C2\SC(=S)N(C(Cc3ccccc3)C(=O)O)C2=O)cc1 (stereo not drawn)	17*	5	8	-48	10
Cc1oc(-c2cc(Cl)cc(Cl)c2)cc1C(=O)NCCc1ccccc1	13*	4	0	-41	3
O=C(Nc1ccc2oc(-c3ccccc3)nc2c1)c1ccco1	1	11	5	-24	nt
CCOc1ccccc1NC(=O)C(OC(=O)c1cc(C)oc1C)c1ccccc1 (stereo not drawn)	14*	16	0	-28	5
CC(=O)OCCCNc1cc(Sc2ccc(Cl)cc2)c2nonc2c1[N+](=O)[O-]	12*	1	12	-32	2
CCOc1ccc(/C=N/NC(=O)c2c(-c3ccccc3)noc2C)cc1	11*	11	8	-30	nt
CCNCCNC(=O)c1c(O)c2ccccc2n(CC)c1=O	1	11	44	-45	nt
CCOC(=O)c1c(NC(=O)COC(=O)CCS(=O)(=O)c2ccc(C)cc2)sc(C)c1C	14*	2	4	-9	3
COc1ccc2c(C)cc(SCC(=O)c3ccc4c(c3)OCO4)nc2c1	12*	25	-12	-15	5
CCCCc1ccc(NC(=S)Nc2ccc(Cl)c(S(=O)(=O)N(C)C)c2)cc1	16*	4	3	-10	6
Cc1cc(CNC(=O)c2cc(COc3c(F)cccc3F)on2)nn1C	4	nt	nt	nt	nt
CCN(CC)S(=O)(=O)c1cccc(C(=O)c2c(C)cc3ccccn23)c1	15*	10	12	-53	2
COc1ccccc1C1(CCNS(=O)(=O)c2ccc(C)cc2)CCOC(C(C)C)C1 (stereo not drawn)	13*	11	2	-33	3
SMILES	RAM network inh	Measles CPE	Yeast lifespan up	Yeast growth inh	RAM efflux-def
CCC(=O)N1CCc2cc(S(=O)(=O)CCC(=O)Nc3cccc(C)n3)ccc21	1	nt	nt	nt	nt
COC(=O)c1ccc(OCC(O)CN(CCO)CCO)cc1 (stereo not drawn)	1	2	-3	-38	nt
O=C(NCCc1ccccc1)C(=S)N1CCCCC1	0	nt	nt	nt	nt
CC(C)COc1ccc(/C=C2/Sc3ccccc3C2=O)cc1	21*	4	1	-60	7
CC(=O)c1ccc(N=C2SCCCN2C(=O)C2CCCC2)cc1	0	nt	nt	nt	nt
O=C(COc1ccccc1Br)N1CCN(c2ccccc2)CC1	2	8	-8	-20	nt
CN(Cc1cccc2ccccc12)C(=O)c1cc(COc2c(F)cccc2F)on1	6	nt	nt	nt	nt
